In ChEMBL document CHEMBL1221349, “Novel pyrrolidine heterocycles as CCR1 antagonists” (Bioorg Med Chem Lett, 2010):

How the values were obtained:
[1] = target: T1, C-C chemokine receptor type 1 (Homo sapiens, UniProt P32246); assay: Displacement of [125I]-MIP1-alpha from human recombinant CCR1 expressed in HEK293 cells after 4 hrs by SPA; assay type: cell-based
T1 sequence (P32246 whole entry): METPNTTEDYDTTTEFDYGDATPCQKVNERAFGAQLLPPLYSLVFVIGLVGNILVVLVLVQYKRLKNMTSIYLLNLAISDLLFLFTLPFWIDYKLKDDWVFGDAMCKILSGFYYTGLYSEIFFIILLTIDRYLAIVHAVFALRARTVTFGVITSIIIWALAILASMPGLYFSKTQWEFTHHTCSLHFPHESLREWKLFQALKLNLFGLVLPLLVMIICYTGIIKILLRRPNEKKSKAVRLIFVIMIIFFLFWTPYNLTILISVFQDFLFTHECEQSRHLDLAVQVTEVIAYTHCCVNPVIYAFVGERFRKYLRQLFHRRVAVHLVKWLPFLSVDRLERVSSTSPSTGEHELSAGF
Method in brief: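 This was a SPA binding assay on membranes from HEK293 cells stably expressing human CCR1 from an episomal vector. Buffer was 130 mM NaCl, 5 mM KCl, 1 mM MnCl2, 50 mM Tris-HCl pH 7.4, 0.1% BSA, with SPA beads at 10 mg/ml. Compound dilutions were added, then [125I]-MIP1a at 0.1 nM final. Plates were spun 2 min, incubated 4 h, then scintillation-counted.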

[2] = Metabolic stability in human liver microsomes assessed as compound remaining at 1 uM after 30 mins; assay type: ADME, Microsome; conditions: read-out: Stability
Method in brief: (§1)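 Rat or human liver microsomes (300 nM cytochrome P450) were incubated in phosphate buffer pH 7.4 with test compound and 1 mM NADPH for 30 min at 37 °C. Reactions were stopped with acetonitrile and centrifuged. Samples were analyzed by LC/MS as percent parent remaining at 30 min.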

[3] = Metabolic stability in rat liver microsomes assessed as compound remaining at 1 uM after 30 mins; assay type: ADME, Microsome; conditions: read-out: Stability; method in brief: as §1
[4] = (§2) AUC (0 to infinity) in Sprague-Dawley rat at 5 mg/kg, po; assay type: ADME, organism-based, Plasma; design: time infinity, dose 5 mg/kg, route oral; conditions: Sprague-Dawley, plasma
Method in brief: (§3)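 Male Sprague-Dawley rats (3–4) were gavaged at 5 mg/kg in 0.5% methyl cellulose, either singly or in a cassette. Serial arterial-cannula blood was drawn up to 6 or 24 h. Parent compound was measured in plasma by LC/MS/MS after protein precipitation. Parameters came from non-compartmental analysis.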

[5] = test system: Rattus norvegicus; assay: as §2; assay type: ADME, organism-based, Plasma; design: time infinity, dose 5 mg/kg, route oral; conditions: in vivo; method in brief: as §3
[6] = Half life in Sprague-Dawley rat plasma at 5 mg/kg, po; assay type: ADME, organism-based; design: dose 5 mg/kg, route oral; method in brief: as §3
[7] = Oral bioavailability in Sprague-Dawley rat plasma at 5 mg/kg; assay type: ADME, organism-based
Method in brief: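 Male Sprague-Dawley rats (3–4) received an oral gavage of 5 mg/kg in 0.5% methyl cellulose and, separately, 1 mg/kg intravenously via an indwelling catheter. Serial arterial blood was collected. Plasma parent compound was measured by LC/MS/MS after protein precipitation. Bioavailability came from non-compartmental analysis.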

[8] = Tmax in Sprague-Dawley rat plasma at 5 mg/kg, po; assay type: ADME, organism-based; design: dose 5 mg/kg, route oral; method in brief: as §3
[9] = Cmax in Sprague-Dawley rat plasma at 5 mg/kg, po; assay type: ADME, organism-based; design: dose 5 mg/kg, route oral; method in brief: as §3
[10] = target: Cytochrome P450 3A4 (Homo sapiens, UniProt P08684); assay: Inhibition of human recombinant CYP3A4 at < 10 uM; assay type: ADME; conditions: recombinant enzyme
Method in brief: (§4)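 Each human recombinant CYP isoenzyme (1A2, 2C9, 2C19, 2D6, 3A4) was run with its own fluorogenic substrate, with test compound up to […]. Fluorescence was read after a defined reaction time. Percent inhibition was fitted against log concentration to give IC50.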

[11] = target: Cytochrome P450 2D6 (Homo sapiens, UniProt P10635); assay: Inhibition of human recombinant CYP2D6 at < 10 uM; assay type: ADME; conditions: recombinant enzyme; method in brief: as §4
[12] = target: Cytochrome P450 2C9 (Homo sapiens, UniProt P11712); assay: Inhibition of human recombinant CYP2C9 at < 10 uM; assay type: ADME; conditions: recombinant enzyme; method in brief: as §4
[13] = target: T2, Cytochrome P450 1A2 (Homo sapiens, UniProt P05177); assay: Inhibition of human recombinant CYP1A2 at < 10 uM; assay type: ADME; conditions: recombinant enzyme; method in brief: as §4
T2 sequence (P05177 whole entry): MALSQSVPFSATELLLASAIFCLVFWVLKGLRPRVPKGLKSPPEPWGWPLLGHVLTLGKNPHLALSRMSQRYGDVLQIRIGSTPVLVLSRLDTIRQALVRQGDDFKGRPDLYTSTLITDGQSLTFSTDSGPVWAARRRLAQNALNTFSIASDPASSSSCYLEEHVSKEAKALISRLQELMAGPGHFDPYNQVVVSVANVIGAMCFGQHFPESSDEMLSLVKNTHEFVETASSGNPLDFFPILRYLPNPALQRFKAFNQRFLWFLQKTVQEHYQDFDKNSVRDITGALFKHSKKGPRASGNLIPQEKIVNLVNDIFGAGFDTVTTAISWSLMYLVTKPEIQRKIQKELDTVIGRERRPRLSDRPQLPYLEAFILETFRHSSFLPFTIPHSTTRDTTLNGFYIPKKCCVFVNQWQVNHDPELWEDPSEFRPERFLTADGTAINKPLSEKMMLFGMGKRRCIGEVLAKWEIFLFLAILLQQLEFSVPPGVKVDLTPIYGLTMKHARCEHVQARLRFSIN

[14] = target: Cytochrome P450 2C19 (Homo sapiens, UniProt P33261); assay: Inhibition of human recombinant CYP2C19 at < 10 uM; assay type: ADME; conditions: recombinant enzyme; method in brief: as §4
[15] = Antagonist activity at CCR1 in human THP1 cells assessed as inhibition of CCL3-induced chemotaxis after 3 hrs; conditions: thp-1

Chain of Cytochrome P450 3A4 (P08684 whole entry): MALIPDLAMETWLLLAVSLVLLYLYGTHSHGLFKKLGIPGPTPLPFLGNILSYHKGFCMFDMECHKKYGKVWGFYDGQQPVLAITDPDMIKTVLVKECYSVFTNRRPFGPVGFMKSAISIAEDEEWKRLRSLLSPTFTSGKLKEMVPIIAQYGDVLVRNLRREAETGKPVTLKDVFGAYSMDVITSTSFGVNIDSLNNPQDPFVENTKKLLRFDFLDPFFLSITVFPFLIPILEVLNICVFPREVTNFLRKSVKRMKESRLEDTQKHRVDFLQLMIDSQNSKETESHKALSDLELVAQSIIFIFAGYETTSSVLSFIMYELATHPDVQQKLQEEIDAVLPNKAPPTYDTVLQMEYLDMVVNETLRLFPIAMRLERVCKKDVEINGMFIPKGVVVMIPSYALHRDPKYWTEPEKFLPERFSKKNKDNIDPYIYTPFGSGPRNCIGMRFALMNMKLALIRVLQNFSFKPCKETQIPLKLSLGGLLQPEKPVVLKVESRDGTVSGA
Chain of Cytochrome P450 2C19 (P33261 whole entry): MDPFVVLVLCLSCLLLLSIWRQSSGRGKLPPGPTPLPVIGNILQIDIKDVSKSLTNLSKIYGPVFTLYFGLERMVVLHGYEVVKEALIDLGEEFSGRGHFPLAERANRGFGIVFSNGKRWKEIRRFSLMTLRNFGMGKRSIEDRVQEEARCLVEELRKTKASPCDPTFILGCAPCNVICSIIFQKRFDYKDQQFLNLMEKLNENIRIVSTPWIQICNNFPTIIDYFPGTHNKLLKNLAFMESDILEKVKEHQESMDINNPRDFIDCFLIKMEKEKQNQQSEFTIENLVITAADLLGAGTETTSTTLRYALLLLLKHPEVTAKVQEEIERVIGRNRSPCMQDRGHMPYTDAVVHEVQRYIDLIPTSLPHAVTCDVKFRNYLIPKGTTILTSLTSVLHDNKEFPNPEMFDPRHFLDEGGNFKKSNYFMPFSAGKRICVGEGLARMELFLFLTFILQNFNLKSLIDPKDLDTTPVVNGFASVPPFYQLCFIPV
Chain of Cytochrome P450 2D6 (P10635 whole entry): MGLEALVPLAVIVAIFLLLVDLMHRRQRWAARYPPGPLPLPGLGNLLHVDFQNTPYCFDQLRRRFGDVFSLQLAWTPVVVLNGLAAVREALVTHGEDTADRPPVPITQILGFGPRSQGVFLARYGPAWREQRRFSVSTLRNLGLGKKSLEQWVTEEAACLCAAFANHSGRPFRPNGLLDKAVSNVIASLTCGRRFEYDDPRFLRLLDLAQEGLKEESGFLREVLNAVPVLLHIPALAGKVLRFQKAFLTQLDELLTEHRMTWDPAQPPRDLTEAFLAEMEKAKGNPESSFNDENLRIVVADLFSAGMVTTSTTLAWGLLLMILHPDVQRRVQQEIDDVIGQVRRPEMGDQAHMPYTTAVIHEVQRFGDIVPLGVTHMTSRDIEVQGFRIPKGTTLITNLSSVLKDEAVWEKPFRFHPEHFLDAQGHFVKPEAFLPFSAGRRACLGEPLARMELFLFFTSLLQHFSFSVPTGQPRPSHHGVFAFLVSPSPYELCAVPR
Chain of Cytochrome P450 2C9 (P11712 whole entry): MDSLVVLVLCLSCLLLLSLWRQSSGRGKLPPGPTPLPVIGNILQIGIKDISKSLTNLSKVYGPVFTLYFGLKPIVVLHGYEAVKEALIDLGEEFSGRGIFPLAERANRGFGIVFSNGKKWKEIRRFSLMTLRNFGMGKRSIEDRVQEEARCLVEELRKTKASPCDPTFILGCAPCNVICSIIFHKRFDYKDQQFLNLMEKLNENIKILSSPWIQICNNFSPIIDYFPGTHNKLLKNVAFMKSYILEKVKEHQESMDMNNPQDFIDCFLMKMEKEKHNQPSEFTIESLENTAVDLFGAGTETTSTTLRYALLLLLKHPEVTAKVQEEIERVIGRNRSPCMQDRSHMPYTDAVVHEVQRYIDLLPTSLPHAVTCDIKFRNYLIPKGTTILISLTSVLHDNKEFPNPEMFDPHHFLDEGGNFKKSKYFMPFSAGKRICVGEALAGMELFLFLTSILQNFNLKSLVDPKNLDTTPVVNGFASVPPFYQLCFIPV

Row | SMILES | IC50 [1] | remaining at 0.5 h, 1 µM [2] | remaining at 0.5 h, 1 µM [3] | AUC(0-inf) [4] | other results
1 | O=C(Nc1ccc(C(F)(F)F)cc1)N1CCCC1c1nccn1Cc1ccc(Cl)cc1 (stereo not given) | 65 nM | 39% | 55% | 100 ng·h/mL | 
2 | O=C(Nc1ccc(C(F)(F)F)cc1)N1CCC[C@@H]1c1nnnn1Cc1ccc(Cl)cc1 | 20 nM | 59% | 25% |  | 
3 | O=C(Nc1ccc(C(F)(F)F)cc1)N1CCC[C@@H]1c1ncnn1Cc1ccc(Cl)cc1 | 32 nM | 61% | 81% | 4460 ng·h/mL | 
4 | Cc1nc([C@H]2CCCN2C(=O)Nc2ccc(C(F)(F)F)cc2)n(Cc2ccc(Cl)cc2)n1 | 810 nM |  |  |  | 
5 | O=C(Nc1ccc(C(F)(F)F)cc1)N1CCC[C@@H]1c1nncn1Cc1ccc(Cl)cc1 | 17 nM | 52% | 41% | 657 ng·h/mL | 
6 | Cc1nnc([C@H]2CCCN2C(=O)Nc2ccc(C(F)(F)F)cc2)n1Cc1ccc(Cl)cc1 | 69 nM | 100% | 87% |  | AUC [5]: 7649 ng·h/mL; half-life [6]: 3.8 h; bioavailability [7]: 26%; Tmax [8]: 1.1 h; Cmax [9]: 1120 ng/mL; inhibition (INH) [10]: Not Active; inhibition (INH) [11]: Not Active; inhibition (INH) [12]: Not Active; inhibition (INH) [13]: Not Active; inhibition (INH) [14]: Not Active
7 | CN(Cc1ccc(Cl)cc1)C(=O)[C@H]1CCCN1C(=O)Nc1ccc(C(F)(F)F)cc1 |  |  |  |  | IC50 [15]: 22 nM
